The structures appear in SMILES notation.

The target in assay [1] is T1, DNA topoisomerase 1 (Homo sapiens) (UniProt P11387).
T1 sequence (whole entry): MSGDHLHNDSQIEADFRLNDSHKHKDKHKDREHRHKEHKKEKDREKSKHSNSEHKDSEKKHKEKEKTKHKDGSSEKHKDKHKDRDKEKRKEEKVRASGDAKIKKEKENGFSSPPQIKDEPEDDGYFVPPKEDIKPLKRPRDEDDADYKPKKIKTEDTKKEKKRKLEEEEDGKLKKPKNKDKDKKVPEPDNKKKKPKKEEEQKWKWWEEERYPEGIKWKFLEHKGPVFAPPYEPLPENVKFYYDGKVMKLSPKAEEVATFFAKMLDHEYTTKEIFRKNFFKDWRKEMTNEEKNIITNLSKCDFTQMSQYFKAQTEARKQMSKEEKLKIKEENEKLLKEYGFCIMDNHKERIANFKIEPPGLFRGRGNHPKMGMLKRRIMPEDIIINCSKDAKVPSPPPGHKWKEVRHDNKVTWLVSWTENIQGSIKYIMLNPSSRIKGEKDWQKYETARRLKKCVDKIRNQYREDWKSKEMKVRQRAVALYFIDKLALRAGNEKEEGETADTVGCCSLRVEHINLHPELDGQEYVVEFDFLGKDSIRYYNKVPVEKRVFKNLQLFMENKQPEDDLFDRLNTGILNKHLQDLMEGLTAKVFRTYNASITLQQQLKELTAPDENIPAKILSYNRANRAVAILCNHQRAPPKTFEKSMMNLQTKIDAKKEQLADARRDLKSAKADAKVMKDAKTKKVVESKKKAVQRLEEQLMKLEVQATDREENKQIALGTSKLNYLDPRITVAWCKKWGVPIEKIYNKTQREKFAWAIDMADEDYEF
The experiment in a line: Topoisomerase I mediated DNA cleavage. In kind it is functional. Put shortly: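 Recombinant human topoisomerase I (expressed in E. coli) was incubated with end-labeled plasmid YEpG DNA and drug for 30 min at 37 °C. Drug was given as 10-fold serial dilutions from 0.01 to 10 µg/mL. Fragments were separated on gels and autoradiographed, typically with 24 h exposure. Cleavage was scored from the strongest specific band and expressed as concentration relative to reference compound (set to 1) giving equal cleavage.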

Assay [2] concerns RPMI 8402. The experiment in a line: Cytotoxicity using human lymphoblast RPMI 8402 cells. In kind it is functional, cell-based. Put shortly: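 Human lymphoblast RPMI 8402 cells were grown in suspension at 37 °C, 5% CO2, in RPMI with 10% heat-inactivated FBS, 2 mM L-glutamine, penicillin 100 U/mL and streptomycin 0.1 mg/mL. Cells were seeded at 2000/well and exposed continuously to a range of drug concentrations for 4 days, then read by MTT assay. A no-drug control was included, and each assay was run at least twice in six replica wells.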

As a reminder, the IC50 is the concentration that gives 50% inhibition. `COc1ccc(-c2ccc3[nH]c(-c4ccc5[nH]c(-c6ccc7[nH]cnc7c6)nc5c4)nc3c2)cc1` displayed an REC in assay [1] of 0.5. The IC50 in assay [2] was determined as 90 nM. In assay [1], `c1ccc(-c2ccc3[nH]c(-c4ccc5[nH]c(-c6ccc7[nH]cnc7c6)nc5c4)nc3c2)cc1` returned an REC of 1. Consider `CC(C)c1nc2cc(-c3nc4cc(-c5nc6cc(-c7ccccc7)ccc6[nH]5)ccc4[nH]3)ccc2[nH]1`, for which, in assay [1], the REC is 0.05. The compound also showed an IC50 in assay [2] of 60 nM. The corresponding values for `CCc1nc2cc(-c3nc4cc(-c5nc6cc(-c7ccccc7)ccc6[nH]5)ccc4[nH]3)ccc2[nH]1` are 1 and 110 nM. For `COc1ccc(-c2nc3cc(-c4nc5cc(-c6nc7cc(-c8ccccc8)ccc7[nH]6)ccc5[nH]4)ccc3[nH]2)cc1` the same measures were 20 and 380 nM. The corresponding values for `Cc1nc2cc(-c3nc4cc(-c5nc6cc(-c7ccccc7)ccc6[nH]5)ccc4[nH]3)ccc2[nH]1` are 2 and 110 nM. The compound `c1ccc(-c2ccc3[nH]c(-c4ccc5[nH]c(-c6ccc7[nH]c(-c8ccccc8)nc7c6)nc5c4)nc3c2)cc1` showed an REC in assay [1] of 20. Also, it took 60 nM to reach half-maximal inhibition in assay [2] (IC50). For `c1ccc2c(c1)ccc1[nH]c(-c3ccc4[nH]c(-c5ccc6[nH]cnc6c5)nc4c3)nc12` the same measures were 1 and 25000 nM. The corresponding values for `c1ccc2cc(-c3ccc4[nH]c(-c5ccc6[nH]c(-c7ccc8[nH]cnc8c7)nc6c5)nc4c3)ccc2c1` are 1 and 80 nM. The corresponding values for `c1ccc2cc3[nH]c(-c4ccc5[nH]c(-c6ccc7[nH]cnc7c6)nc5c4)nc3cc2c1` are over 1000 and over 100000 nM. Consider `CCCc1nc2cc(-c3nc4cc(-c5nc6cc(-c7ccccc7)ccc6[nH]5)ccc4[nH]3)ccc2[nH]1`, for which the REC in assay [1] was found to be 0.5. The IC50 in assay [2] stood at 60 nM. The corresponding values for `c1ccc2c(-c3ccc4[nH]c(-c5ccc6[nH]c(-c7ccc8[nH]cnc8c7)nc6c5)nc4c3)cccc2c1` are 2 and 2100 nM.

Turning to `c1ccc(-c2cccc3[nH]c(-c4ccc5[nH]c(-c6ccc7[nH]cnc7c6)nc5c4)nc23)cc1`, in assay [1], the REC came out at 5. Also, the IC50 in assay [2] worked out at 7000 nM.

`Clc1ccc(-c2ccc3[nH]c(-c4ccc5[nH]c(-c6ccc7[nH]cnc7c6)nc5c4)nc3c2)cc1`: in assay [1], the REC was determined as 2. In assay [2], this compound came in with an IC50 of 90 nM.

The values are drawn from ChEMBL document CHEMBL1130133, “Terbenzimidazoles: influence of 2"-, 4-, and 5-substituents on cytotoxicity and relative potency as topoisomerase I poisons” (J Med Chem, 1997).
